# Screening data from PubChem BioAssay.
# MT1-MMP act inh: blockers of MT1-MMP proenzyme processing, primary screen, HT1080 RFP-PRO-GFP cells, GFP/RFP fluorescence. Matrix metalloproteinase-14 (Homo sapiens), P50281. 0.061% of 360,000 active. GFP/RFP ratio change, % at 20 µM. GFP/RFP ratio fluorescence, overnight; percent of plate control window, DMSO zero;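 active = GFP/RFP ratio change of at least 30% with cell ATP level not reduced by more than half and red fluorescence within 50% of control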
#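 Assay system: HT1080 RFP-PRO-GFP cells. Benchmarks: DMSO vehicle wells and RFP-L50D-GFP reporter cell wells. Times: overnight cell settling, then overnight compound exposure, 37 °C, 5% CO2. Compound: 20 µM single dose, 1% DMSO. Read-out basis: GFP/RFP fluorescence ratio.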
# NR1D1 modulator: modulators of Rev-erb alpha DNA binding, primary screen, biochemical, FITC-DNA, fluorescence polarization, uHTS | activity, % at 10 µM | Rev-erbα–FITC-DNA binding, 90 min | 0.79% of 370,000 active | Nuclear receptor subfamily 1 group D member 1 (Homo sapiens), P20393;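 active = activity above about 14%, limit read from the data; passing the limit was not always enough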;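 note: 0% = DMSO wells with 35 nM protein and 100% = DMSO wells with 750 nM protein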
# Target sequence (P20393 whole entry, looked up): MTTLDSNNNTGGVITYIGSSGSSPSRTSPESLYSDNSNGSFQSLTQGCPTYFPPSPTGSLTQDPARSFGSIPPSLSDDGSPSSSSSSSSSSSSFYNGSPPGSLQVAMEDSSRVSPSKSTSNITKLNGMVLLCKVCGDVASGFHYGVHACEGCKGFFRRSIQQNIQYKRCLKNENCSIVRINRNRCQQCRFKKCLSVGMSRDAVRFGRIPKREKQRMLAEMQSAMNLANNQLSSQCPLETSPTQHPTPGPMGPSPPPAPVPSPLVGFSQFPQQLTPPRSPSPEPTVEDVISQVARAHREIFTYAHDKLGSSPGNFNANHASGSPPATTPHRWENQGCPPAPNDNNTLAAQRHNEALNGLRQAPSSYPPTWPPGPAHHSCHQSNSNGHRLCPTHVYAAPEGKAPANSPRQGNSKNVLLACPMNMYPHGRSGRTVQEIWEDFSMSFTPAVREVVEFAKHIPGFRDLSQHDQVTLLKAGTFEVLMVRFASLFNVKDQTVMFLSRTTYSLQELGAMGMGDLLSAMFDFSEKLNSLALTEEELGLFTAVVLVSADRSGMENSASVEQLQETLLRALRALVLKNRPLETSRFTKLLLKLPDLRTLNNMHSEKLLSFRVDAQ
# NR2E3 ag-1: NR2E3 agonists in two-hybrid cells, primary screen, cell-based, luminescence, CHO-S, Gal4-NCOR/VP16-NR2E3; Photoreceptor-specific nuclear receptor (Homo sapiens), Q9Y5X4; luciferase; inhibition of corepressor binding, % at 3.98 µM; 0.35% of 360,000 active; AID 602229, 2012;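 active = inhibition above the mean of all tested compounds plus 3 SD, cut at about 70% in these data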;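 note: 0% = DMSO with NR2E3 transfected cells and 100% = cells lacking NR2E3 construct; higher means lower luciferase signal from less NR2E3 corepressor binding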
# NR2E3 ag-2: inhibitors of NR2E3-RetCOR corepressor binding, primary screen, NR2E3 agonist project, biochemical, TR-FRET, GST-NR2E3, biotin-RetCOR; 1536-well; inhibition of corepressor binding, % at 4.78 µM; 0.12% of 320,000 active; AID 2300, 2010;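 active = percent inhibition above the cutoff of mean plus 3 SD of all tested compounds, set per screening campaign, cut at about 20% in these data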;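 note: 0% = DMSO wells and 100% = biotin wells as full block of FRET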
#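 Format: 1536-well format; test system: GST-NR2E3 and biotin-RetCOR proteins; read-out basis: percent inhibition of TR-FRET ratio; timing: 5 h incubation at 4 °C; detection: time-resolved FRET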
# PG9 binder: binders of HIV-1 gp120 antibody PG9, primary screen, biochemical, TR-FRET; TR-FRET gp120-PG9 antibody binding; inhibition, % at 6.7 µM; 0.43% of 360,000 active; in the data active = inhibition above about 8.5%
# SKN-1 inh: suppressors of acrylamide-induced Pgst-4::GFP reporter in worms, primary screen, SKN-1 inhibitor project, whole organism, uHTS, GFP/RFP fluorescence ratio, strain VP596 | C. elegans VP596 Pgst-4::GFP/RFP ratio, 24 h | inhibition, % at 21.8 µM | 0.49% of 360,000 active;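 active = interference check ratio from 0.5 to 1.5 plus GFP to RFP signal ratio inhibition reaching or exceeding a fixed threshold, cut at about 30% in these data, passing the limit was not always enough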
# Active calls of the source: *; nt = not tested or not shown. This is a sample that favours compounds with a hit; in the whole collection about 1.9% have one here.
SMILES,MT1-MMP act inh,NR1D1 modulator,NR2E3 ag-1,NR2E3 ag-2,PG9 binder,SKN-1 inh
C[C@H](CO)N1C[C@H](C)[C@@H](CN(C)C(=O)Cc2cccnc2)Oc2ncc(C#CCc3ccccc3)cc2C1=O,nt,-0.3,nt,nt,2.0,nt
O=[N+]([O-])c1ccc(OC/C=C2\Oc3ccc([N+](=O)[O-])cc3C2N2CCOCC2)cc1 (stereo not given),-2.3,-0.4,-2.1,1.4,-1.3,37.3*
Cc1ccc2cc3c(NC(=O)c4cccnc4)nn(C)c3nc2c1,5.6,nt,-13.2,-10.5,-11.3,40.2*
Cc1ccc(S(=O)(=O)c2cc(OC(=O)c3ccco3)ccc2OC(=O)c2ccco2)cc1,3.2,3.0,3.3,3.4,-0.8,-5.7
O=C(Nc1nnc(CCc2ccccc2)s1)c1ccc(F)cc1,-0.1,-6.2,-10.3,-1.1,0.7,28.4
CCOc1cc(CNCCSc2nnnn2C)cc(Br)c1OCc1ccc(F)cc1,-1.8,7.5,-10.0,-4.4,0.5,68.4*
NC(=O)c1ncn([C@@H]2O[C@H](C(=O)Nc3ccc(C(=O)N4CCCCC4)cc3)[C@@H](O)[C@H]2O)n1,nt,9.4,nt,nt,-1.9,nt
O=C(NCc1c(F)cccc1F)C1CCCN(c2ncccn2)C1 (stereo not given),nt,-1.8,nt,nt,nt,nt
N/C(=N\OC(=O)c1ccc(Cl)cc1Cl)c1ccncc1,1.2,-2.3,-61.0,2.1,-1.8,40.4*
CCOC(=O)c1c(-c2ccc(C)cc2)csc1NC(=S)NC(=O)c1ccccc1,-8.4,1.1,-20.1,2.6,-3.7,4.9
Clc1ccc(CSc2ccc(-c3cccnc3)nn2)cc1,5.2,-2.2,-20.7,0.0,0.2,37.2*
CCCC[C@H](C(=O)N(C)c1cccc(OC)c1)[C@@H](O)c1ccc(C(C)=O)cc1,nt,2.9,nt,nt,nt,nt
COc1ccc(NC(=O)COc2cccc3c2OC(C)(C)C3)c(OC)c1,-2.3,4.8,23.6,nt,-2.9,3.9
Clc1ccc2nc(-c3ccc(Br)s3)cn2c1,7.8,1.5,-127.1,1.7,1.3,70.2*
O=C(NC1CCCC1)C1C(c2ccc(C(F)(F)F)cc2)=Nc2ccccc2N1C(=O)c1ccco1 (stereo not given),-1.0,2.7,nt,nt,0.8,40.9*
CCN(CC)c1ccc(C2NC(=O)c3ccccc3N2)cc1 (stereo not given),3.8,-2.8,-65.4,nt,1.7,36.7*
Cc1cc(-c2nnn(CCCOC(C)(C)C)c2C)ccc1-c1cn(CCCOC(C)(C)C)nn1,-4.6,3.6,6.3,nt,-1.3,36.9*
CC[n+]1ccccc1/C=C/c1ccc(N(C)C)cc1,-85.4,16.1,-6.6,nt,-15.5,40.7*
Cn1c(Cl)nc2ccccc21,2.0,6.7,-4.9,1.6,0.2,-18.0
C[C@@H]1CN([C@@H](C)CO)C(=O)CCCn2cc(nn2)CO[C@H]1CN(C)C(=O)Nc1ccccc1F,nt,-1.6,nt,nt,2.3,nt
C[C@H](CO)N1C[C@H](C)[C@@H](CN(C)C(=O)Nc2ccccc2)OCc2cn(nn2)CCCC1=O,nt,-0.6,nt,nt,0.3,nt
CC1(C)c2ccccc2C(=O)c2ccccc21,8.4,4.0,-14.4,nt,-1.4,45.6*
N/C(=N\OC(=O)c1ccc(Cl)cc1Cl)c1ccccn1,1.3,-0.5,-42.6,-1.7,-1.2,52.2*
CC(C)(C)C(=O)NC(NC(=O)C(C)(C)C)c1ccc([N+](=O)[O-])cc1,1.5,2.1,-38.4,-1.9,-0.4,-1.5
Cc1ccc2c(COC(=O)CNS(=O)(=O)c3ccccc3)cc(=O)oc2c1,-0.6,2.7,6.2,nt,1.8,-10.5
SMILES,MT1-MMP act inh,NR1D1 modulator,NR2E3 ag-1,NR2E3 ag-2,PG9 binder,SKN-1 inh
C[C@H]1CNCCN1c1ccc(N2CCS(=O)(=O)CC2)c(C#N)c1,nt,-6.0,nt,nt,-1.5,nt
CCCCc1cc(=O)oc2cc(OCC(=O)N3CCc4ccccc43)ccc12,2.6,15.5,-28.3,0.9,-1.2,8.2
Cc1[nH]c2ccccc2c1C(=O)c1c(N)[nH]c(C(=O)c2ccccc2)c1-c1ccc(Cl)cc1,nt,1.1,nt,nt,0.9,nt
Cc1c(C#N)c(O)n(C)c(=O)c1N=Nc1ccc(S(N)(=O)=O)cc1,5.8,8.5,-11.0,nt,-3.9,16.8
CN1C(=O)c2cc(NC(=O)Nc3ccc(F)c(F)c3)ccc2OC[C@H]2O[C@@H](CC(=O)O)CC[C@H]21,nt,-0.5,nt,nt,nt,nt
Cc1ccc(N2C(=O)c3ccccc3C(C)(C)C2=O)cc1,0.8,-1.9,13.2,-1.6,-2.6,8.5
c1ccc(-n2nc3c(ccc4cnnc43)[nH]2)cc1,0.7,-6.8,-83.5,2.5,2.9,30.8*
N/C(=N\OC(=O)c1cc(Br)ccc1Cl)c1ccccn1,1.6,-0.4,-89.7,-2.5,-0.3,47.2*
CSc1ccc(CN2C(=O)C(C)Oc3c(C(C)=O)cccc32)cc1 (stereo not given),-4.3,0.1,2.4,nt,-0.7,8.3
N#Cc1c(NC(=O)c2ccccc2Cl)n(Cc2ccccc2)c2nc3ccccc3nc12,-78.0,0.6,87.0*,2.6,-1.6,17.8
CCCCCCCCCCCCCCCC[N+](C)(C)CCl,-8.0,-1.1,11.5,nt,-0.3,37.6*
Cc1ccc(NS(=O)(=O)c2ccc3c(c2)NC(=O)CCS3)cc1F,-6.4,-3.0,-29.3,0.3,1.5,2.7
Cc1ccc(NC(=O)c2cccs2)cc1NC(=O)c1ccco1,0.7,-3.5,3.6,0.0,-0.7,43.9*
COC(=O)C1=C(C)N=c2s/c(=C/c3cccs3)c(=O)n2C1c1cccs1 (stereo not given),-5.1,-0.3,-10.8,-4.7,-1.5,39.2*
Fc1ccc(-c2nnn(Cc3nc4ccccc4s3)n2)cc1,0.7,-2.1,-33.6,0.0,1.8,36.6*
